This passage reports Mean weight and inhibition results from ChEMBL document CHEMBL1125031, “Structure-activity relationship of antiestrogens. Studies on 2,3-diaryl-1-benzopyrans” (J Med Chem, 1990).

The target in test [1] is T1, Estrogen receptor (Rattus norvegicus) (UniProt P06211+Q62986). The test is described as follows: Antiestrogenic activity in presence of estradiol as mean uterine weight in rats after 10 ug dose. The format is functional.
Test [2] has as its target T1, Estrogen receptor (Rattus norvegicus). The test is described as follows: Estrogenic activity as mean uterine weight in rats after 1 mg dose. The format is functional. Summed up:
(§1)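 Immature female Sprague-Dawley rats, 21–23 days old, in groups of 6–9. Test doses suspended in 0.2 mL propylene glycol–0.9% saline (1:1, v/v) and given subcutaneously on three consecutive days; vehicle-only controls. Autopsy 24 h after the last injection, uterine wet weight recorded in mg as mean ± SD.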

Test [3] has the same target. The test is described as follows: Antiestrogenic activity in presence of estradiol as mean uterine weight in rats at 1 mg dose.
The target is the same in test [4]. The test is described as follows: Estrogenic activity as mean uterine weight in rats after 10 ug dose. The test is classed as functional. A digest of the protocol:
as §1

Test [5] shares this target. The test is described as follows: Estrogenic activity as mean uterine weight in rats at 10 ug/rat. The format is functional. Summed up:
as §1

The target is the same in test [6]. The test is described as follows: Estrogenic activity as mean uterine weight in rats at 30 ug/rat. The test is classed as functional. Summed up: as §1
The target is the same in test [7]. The test is described as follows: Mean percent inhibition of uterotrophic effect in rats at 30 ug/rat. The test is classed as functional.
The target is the same in test [8]. The test is described as follows: Estrogenic activity as mean uterine weight in rats at 0 ug/rat. The format is functional. A digest of the protocol: as §1
Test [9] shares this target. The test is described as follows: Antiestrogenic activity in presence of estradiol at 1 ug/rat. The test is classed as functional.
The target is the same in test [10]. The test is described as follows: Mean percent inhibition of uterotrophic effect in rats at 1 ug/rat. The test is classed as functional.
For test [11] the target is unchanged. The test is described as follows: Mean percent inhibition of uterotrophic effect in rats at 0 ug/rat. The test is classed as functional.
For test [12] the target is unchanged. The test is described as follows: Mean percent inhibition of uterotrophic effect in rats at 10 ug/rat. The format is functional.
For test [13] the target is unchanged. The test is described as follows: Antiestrogenic activity in presence of estradiol at 30 ug/rat. The test is classed as functional.
For test [14] the target is unchanged. The test is described as follows: Estrogenic activity as mean uterine weight in rats at 1 ug/rat. The test is classed as functional. A digest of the protocol: as §1
For test [15] the target is unchanged. The test is described as follows: Antiestrogenic activity in presence of estradiol at 0 ug/rat. The test is classed as functional.
For test [16] the target is unchanged. The test is described as follows: Antiestrogenic activity in presence of estradiol at 10 ug/rat. The format is functional.

With `Oc1ccc(C2Oc3ccccc3C=C2c2ccccc2)cc1` (stereo unspecified), the Mean weight in test [1] turned out to be 48.8 mg; in [2], 13.8 mg.

Consider `Oc1ccc(C2=C(c3ccccc3)Cc3ccccc3O2)cc1`, for which the results for the Mean weight in test [3] and in test [2] were 46.7 mg and 26.2 mg, respectively.

Take `c1ccc(C2=C(c3ccc(OCCN4CCCC4)cc3)Oc3ccccc3C2)cc1`: the Mean weight in test [1] turned out to be 29.4 mg; in test [2] it was 24 mg.

As to `Oc1ccc(C2Oc3ccccc3CC2c2ccccc2)cc1` (stereo unspecified), the Mean weight worked out at 59 mg in test [1] and 14.9 mg in test [2].

As to `c1ccc(C2Cc3ccccc3OC2c2ccc(OCCN3CCCC3)cc2)cc1` (stereo unspecified), the Mean weight in test [1] was found to be 57.2 mg; in [2], 12.3 mg.

As to `O=c1c(-c2ccccc2)c(-c2ccc(OCCN3CCCC3)cc2)oc2ccccc12`, the Mean weight in test [1] came out at 40.3 mg; in [4], 13.2 mg.

Regarding `C1=C(c2ccccc2)C(c2ccc(OCCN3CCCC3)cc2)Oc2ccccc21` (stereo unspecified), the Mean weight in [5] turned out to be 24.6 mg; in [6], 23.6 mg; in [4], 24.6 mg; in test [8], 11.2 mg; in test [9], 39.9 mg; in test [13], 22.2 mg. For the same compound, the Mean weight in [14] came out at 22.5 mg; in test [15] it was 45.1 mg. Besides, the inhibition stood at 70% in test [7], 12% in [10], 0% in test [11] and 66% in test [12].

On to `COc1ccc2c(c1)OC(c1ccc(OCCN3CCCC3)cc1)C(c1ccccc1)C2=O` (stereo unspecified), for which the Mean weight stood at 46.5 mg in test [1] and 12 mg in [4].

`COc1ccc2c(c1)OC(c1ccc(OCCN3CCCC3)cc1)C(c1ccccc1)=C2` (stereo unspecified): the Mean weight came to 25 mg in [6]; 28.3 mg in test [1]; 27.6 mg in [4]; 10.6 mg in test [8]; 38.3 mg in test [9]; 23.6 mg in [13]. In addition, the figures for the Mean weight in test [14], in test [15] and in [16] were 23.8 mg, 44.7 mg and 27.5 mg, respectively. For the same compound, the inhibition in test [7] is 65%; in test [10], 9%; in test [11], 0%; in test [12], 50%.

As to `O=c1c(-c2ccccc2)c(-c2ccccc2)oc2cc(OCCN3CCCC3)ccc12`, the Mean weight in [1] is 40.7 mg; in test [4] it was 11.1 mg.

A word on the inhibition: it is the relative decrease from the control value, in per cent. A lower inhibition goes with a response near the control.
